NPY Y2 blocker – NPY-Y2 receptor antagonists, primary screen, cell-based; inhibition, % at 2.7 µM; Neuropeptide Y receptor type 2 (Homo sapiens), P49146; NPY-Y2 expressing cells, antagonist mode; hit rate 0.99% among 140,000; AID 793, 2007; in the data active means inhibition above about 17%;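 further: 0% = vehicle with agonist challenge and 100% = reference antagonist with challenge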
EP2 mod – EP2 receptor modulators, cAMP readout, primary screen, cell-based, HTRF cAMP, PGE2 stimulation. EP2-expressing cells, cAMP HTRF FRET, PGE2 co-stimulation. induction, % at 25 µM. hit rate 0.83% among 260,000. AID 940, 2007;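 active means compounds whose cAMP rise, as percent of the full-agonist control response, exceeds 60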;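 further: rat C6 glioma line stably carrying human EP2 under a CMV promoter; the protocol text gives 20 µM as final concentration; 100% = response of wells given 1 µM PGE2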
NPY-Y2 PAM-ag – NPY-Y2 potentiators or agonists, primary screen, cell-based | Neuropeptide Y receptor type 2 (Homo sapiens), P49146 | cells expressing NPY-Y2, potentiator/agonist read-out | activation, % at 3.6 µM | hit rate 0.45% among 220,000; in the data active means activation above about 27%;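 further: cells stimulated with NPY near EC25 plus isoproterenol at EC100; 0% = vehicle plus submaximal agonist and 100% = vehicle plus saturating agonist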
NPY-Y1 PAM-ag – NPY-Y1 receptor potentiators or agonists, primary screen, cell-based; Neuropeptide Y receptor type 1 (Homo sapiens), P25929; NPY-Y1 expressing cells, potentiator/agonist activation; activation, % at 3.6 µM; hit rate 0.37% among 220,000; in the data active means activation above about 33%, passing the limit was not always enough;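 further: cells stimulated with NPY at EC10 then isoproterenol at EC100; 0% = low agonist plus stimulus and 100% = saturating agonist plus stimulus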
Target sequence (P25929 whole entry, looked up): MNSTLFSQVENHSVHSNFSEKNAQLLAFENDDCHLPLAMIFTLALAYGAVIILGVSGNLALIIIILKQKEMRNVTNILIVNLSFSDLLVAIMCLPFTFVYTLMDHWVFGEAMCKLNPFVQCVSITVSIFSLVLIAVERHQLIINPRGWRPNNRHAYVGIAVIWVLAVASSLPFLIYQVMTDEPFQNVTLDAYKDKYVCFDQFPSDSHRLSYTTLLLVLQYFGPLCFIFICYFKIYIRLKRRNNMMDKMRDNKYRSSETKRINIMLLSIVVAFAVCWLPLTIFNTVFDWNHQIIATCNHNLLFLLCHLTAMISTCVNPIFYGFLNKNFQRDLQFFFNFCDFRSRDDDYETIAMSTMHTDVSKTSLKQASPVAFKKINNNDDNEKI
NPY-Y1 antag – NPY-Y1 receptor antagonists, primary screen, cell-based. Neuropeptide Y receptor type 1 (Homo sapiens), P25929. HEK293-CNG Y1 cells, membrane potential fluorescence; NPY at EC95, then isoproterenol. inhibition, % at 3.6 µM. hit rate 1% among 200,000;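 active means inhibition above the campaign mean inhibition of all tested compounds plus 3 SD, cut at about 20% in these data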;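 further: 0% = DMSO wells given NPY plus isoproterenol and 100% = isoproterenol alone without NPY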
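material = HEK293 cells with Y1 receptor plus CNG channel | also added = NPY 25 nM then isoproterenol 1 µM plus Ro 20-1724 25 µM | schedule = dye 3 h, compound 60 min room temperature, stimulation 45 min | measured by = membrane potential fluorescence | benchmarks = high control isoproterenol alone, low control NPY with isoproterenol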
EP2 antag – human EP2 receptor antagonists, primary screen, TR-FRET cAMP, C6 glioma cells; Prostaglandin E2 receptor EP2 subtype (Homo sapiens), P43116; C6 glioma cells expressing human EP2; cells stimulated with saturating PGE2; inhibition, % at 25 µM; hit rate 0.52% among 260,000;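 active means percent inhibition above 40 after rounding to a whole number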;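 further: rat C6 glioma host cells with rolipram phosphodiesterase inhibitor present; the protocol text gives 20 µM as final concentration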
EP2 confirm – cAMP induction in EP2, EP4, beta2-AR and parental cells, confirmation, counter-screen for EP2 modulator project, cell-based, five parallel assays, C6 glioma, HEK293 | shares compounds with EP2 mod | cAMP HTRF induction; plus low (about EC15) PGE2 agonist | calls only at 20 µM (by protocol) | hit rate 47% among 1,300;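 active means cAMP induction above 50% in the main assay while under 30% in all four parallel counter assays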;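 further: rat C6 glioma cells stably expressing human EP2 receptor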
* hit, by the source's call; i = inactive; . = no result given; + = active, no number. Compounds with a hit are over-represented: about 2.8% of the library has one in this group of screens.

SMILES | NPY Y2 blocker | EP2 mod | NPY-Y2 PAM-ag | NPY-Y1 PAM-ag | NPY-Y1 antag | EP2 antag | EP2 confirm
CC(C)c1ccc(OCC(=O)NC(=S)Nc2ccc3c4c(cccc24)CC3)cc1 | -1 | 66* | 4 | -12 | -3 | 20 | i
Cc1cccc2sc(N(CCCN(C)C)C(=O)c3sc4ccccc4c3Cl)nc12 | 5 | 16 | -17 | -20 | 8 | 14 | .
O=c1c2ccccc2c(-c2ccccc2)nn1-c1ccc(Cl)c(Cl)c1 | -1 | 70* | -6 | 7 | 11 | 7 | i
Cc1ccc(NC(=O)CSc2nc(N)c3c4c(sc3n2)CSC(C)(C)C4)cc1 | 6 | -12 | -4 | -9 | 5 | 3 | .
CC1(C)CC(Nc2ccc(C(F)(F)F)cc2[N+](=O)[O-])CC(C)(C)N1 | . | -43 | 20 | 22 | 3 | 5 | .
CCOc1ccc2c(c1)c1nnc(SCC(=O)NC(C)C)nc1n2C | . | -25 | . | . | . | 0 | .
CC1CCN(c2nc3c(c(=O)[nH]c(=O)n3C)n2CC(C)CSc2nnnn2-c2ccccc2)CC1 (stereo not drawn) | 0 | 68* | 3 | 7 | -1 | 10 | i
Cc1ccc(-c2cc(C(F)(F)F)nn2-c2ccc(S(N)(=O)=O)cc2)cc1 | . | 66* | . | . | . | 11 | +
Cc1cccc2cc(CN(Cc3ccco3)C(=S)NCc3ccccc3)c(=O)[nH]c12 | . | 9 | . | . | . | 9 | .
CC1CC(C)CN(CC(=O)NC(c2ccccc2)c2ccccc2)C1 (stereo not drawn) | . | 72* | -8 | -19 | 11 | 9 | i
CC12CCCC(O)(C1)C1CC(C)(C)C1CC2 (stereo not drawn) | . | 51 | . | . | . | 10 | i
NNC(=O)c1sccc1OCc1cccc(C(F)(F)F)c1 | . | 7 | -18 | -33 | 6 | 21 | .
FC(F)(F)c1nc(=S)c2ccccc2[nH]1 | . | 71* | -2 | -1 | 3 | 17 | i
O=C(C1CCCC1)N1CCC[C@H]1Cn1nc(-c2ccc(F)cc2)ccc1=O | . | 2 | . | . | . | . | .
COc1ccc2cc3c(N)nn(C(=O)C4CCC(C(C)(C)C)CC4)c3nc2c1 (stereo not drawn) | -2 | 69* | 8 | -15 | -3 | 13 | i
Clc1cccc(-n2cnnn2)c1 | . | -21 | . | . | . | 6 | .
CCOC(=O)C(Cc1cc(C(C)=O)ccc1OCC)C(=O)OCC | 6 | 15 | 4 | -1 | 6 | 13 | .
Cc1ccccc1OCC(O)CN1CCN(CCN2C(=O)c3cccc4cccc(c34)C2=O)CC1 (stereo not drawn) | 4 | -10 | 11 | 13 | 5 | 4 | .
COc1ccccc1NC(=O)N(Cc1ccc(Cl)cc1)Cc1cc2cccc(C)c2[nH]c1=O | . | 22 | . | . | . | 6 | .
CCn1c2c(c3cc(OCC(C)C)ccc31)CCCC2=O | 2 | 74* | -6 | -19 | 0 | 18 | +
O=C(Nc1ccccc1N1CCN(c2ccccc2)CC1)C12CC3CC(CC(C3)C1)C2 | -1 | 68* | 10 | -8 | 3 | 9 | i
C#CCn1cc(C(c2c(C)[nH][nH]c2=O)c2c(C)[nH][nH]c2=O)c2ccccc21 | . | -24 | . | . | . | 8 | .
COC(=O)c1ccc(-c2ccco2)n1Cc1ccccc1Cl | 10 | 71* | -6 | 9 | 6 | 6 | +
Cc1ccc(N(CC(=O)N/N=C/c2ccc(OC3CSC3)cc2)S(=O)(=O)c2ccccc2)cc1 | 3 | 76* | -14 | -8 | 6 | 15 | +
Cc1cccc(OCC(O)CN2CCCCC2)c1 (stereo not drawn) | . | -18 | . | . | . | 6 | .
SMILES | NPY Y2 blocker | EP2 mod | NPY-Y2 PAM-ag | NPY-Y1 PAM-ag | NPY-Y1 antag | EP2 antag | EP2 confirm
C=CCc1cccc(/C=N/c2nc3ccccc3n2CC)c1O | 9 | 84* | 5 | -16 | -4 | 2 | i
Cc1ccccc1CN(CCCn1ccnc1)Cc1cn[nH]c1-c1ccccc1 | . | 11 | . | . | . | 13 | .
C/C(=N\N=C(c1ccccc1)c1ccccc1)c1ccco1 | . | 81* | -1 | -12 | 1 | 7 | +
COc1ccc(C(C)C)cc1S(=O)(=O)n1c([N+](=O)[O-])cnc1C | . | -91 | . | . | . | 11 | .
CCC(C)(C)n1nnnc1CN(Cc1cccs1)Cc1cc2ccc(OC)cc2[nH]c1=O | . | 34 | . | . | . | 30 | .
CC(=O)Nc1sc2c(c1C(c1cccs1)N1CCOCC1)CCCC2 (stereo not drawn) | 1 | 51 | -1 | -9 | 3 | 14 | i
CC1CC(C)CN(C(=O)CN2C(=O)[C@H]3CCCN3C(=O)c3ccccc32)C1 (stereo partly drawn) | . | -8 | . | . | . | 9 | .
Cc1cccc(-c2nc(C(N)=O)c3[nH]c(=O)n(CCc4ccccc4)c3n2)c1 | . | 28 | . | . | . | 7 | .
COc1ccccc1C(CC(=O)c1ccccc1)CC(=O)c1ccccc1 | . | 67* | -14 | -18 | 21* | 5 | +
O=C(Nc1ccc(N2CCN(C(=O)c3ccco3)CC2)cc1)c1ccccc1Cl | . | 1 | . | . | . | 9 | .
OCCCNc1nc(-c2ccc(Cl)cc2)nnc1-c1ccc(Br)cc1 | 2 | 77* | 20 | -22 | 1 | 13 | +
COc1ccc(C(=O)c2ccccc2)c(O)c1 | 4 | 41 | 13 | 0 | 6 | 3 | +
CCCCCCn1c(SCC(C)C)nc2c1c(=O)[nH]c(=O)n2C | 2 | 67* | 9 | 3 | 1 | 9 | i
COc1ccccc1NC(=O)C1=C(C)NC2=C(C(=O)CCC2)C1c1ccccc1F (stereo not drawn) | . | 7 | . | . | . | 14 | .
Cc1cccc2cc(CN(Cc3cccnc3)C(=S)Nc3cccc(Cl)c3)c(=O)[nH]c12 | . | 25 | . | . | . | 5 | .
CCCC(=Nc1ccccc1OC)C1=C(O)CC(c2ccccc2)CC1=O (stereo not drawn) | 3 | 6 | -6 | 6 | 1 | 11 | .
Cc1ccc(CN(CCCn2ccnc2)Cc2cn[nH]c2-c2cccs2)o1 | . | 1 | . | . | . | 2 | .
Cc1ccc(S(=O)(=O)Cl)c(C)c1N1CCCC1=O | . | 12 | . | . | . | 3 | .
Cc1ccc(C)c2[nH]c(=O)c(CN(Cc3nnnn3Cc3ccccc3)C3CCCCC3)cc12 | . | 44 | . | . | . | 5 | .

Screening data as filed in PubChem BioAssay.
